Results on 18 compounds are retold here after PubChem BioAssay.

The source made the active and inactive calls. Unless noted, no stated cut-off is given here; in the data, active means inhibition above about 30%; inactive means the rest.

The nature of assay [1]: SK-BR-3 cell growth inhibitors, pilot screen, 24 h, human (AID 572;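 active means viability at or below 10% of carrier control in both of two separate runs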;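 further: compound exposure lasted between 18 and 24 h rather than exactly 24 h; 100% = carrier-treated control wells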). The following applies: SK-BR-3 viability, CellTiter-Glo luminescence, at 10 µM, stronger effect = lower value. In general terms: In ATP-based viability assays light output follows the ATP content of the culture.
Assay [2] in a line: HUVEC growth inhibition – cell-based, human, primary screen (AID 575;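 active means viability at or below 30% in both replicate assays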;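 further: 100% = median of untreated cell wells with 0.1% DMSO on each plate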). The following applies: HUVEC proliferation, CellTiter-Glo luminescence, 72 h; at 10 µM; stronger effect = lower value. The method in brief: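 material = primary HUVEC, no more than 12 passages | input = 1250 cells per well | controls = vehicle and MePR control wells | measured by = CTG luminescence | times = 72 h compound incubation | format = collagen-coated 384-well format | read-out = % viability vs DMSO wells | doses = single 10 µM dose, 0.1% DMSO, from 5x medium stock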

Assay [3] can be described thus: growth inhibitors of H69AR lung tumor, primary screen, human, duplicate replicates (AID 580;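 active means viability at or under a set limit in both replicates, limit being median viability minus 3 SD, cut at about 48% in these data, passing the limit was not always enough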;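 further: 100% = mean luminescence of untreated wells and 0% = no signal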). The following applies: H69AR lung tumor cells viability, ATP luminescence, 72 h; at 10 µM; stronger effect = lower value.
The nature of assay [4]: reversal of MRP1-mediated doxorubicin resistance, pilot screen, H69AR cells, doxorubicin co-treatment (AID 601;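 active means viability loss from added drug above about 55%, and viability with drug at most 40%, in both replicates, limit read from the data, passing the limit was not always enough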). The following applies: CellTiter-Glo, 72 h, at 10 µM; for differential viability (reversal): stronger effect = higher value.
A short description of assay [5]: 384-well plate pilot, post-Golgi transport modulator project, inhibition of yeast transport mutant growth (AID 636; in the data active means inhibition above about 31%). The following applies: absorbance 615 nm, about 18 h, stronger effect = higher value.
Assay [6] is described as follows: growth suppression of yeast trafficking mutant, preliminary HTS, modulators of trafficking downstream of Golgi apparatus project, 1536-format plate, OD 615 nm (AID 637). The following applies: yeast transport mutant growth, absorbance 615 nm, 18 h; stronger effect = higher value.
Where [7] appears, read: H69AR cells + 2 uM doxorubicin, measured here: viability with 2 uM doxorubicin, stronger effect = lower value.
[8] abbreviates: H69AR cells, compound alone cytotoxicity.

Broadly, the viability is a read-out of living cells in per cent, often relative to untreated cells. As usually defined, the inhibition is the relative decrease from the control value, in per cent. In the case of `O=C(O)CCc1ccc(-c2cccs2)n1NC(=O)c1ccccc1Br`, the viability was 96% (inactive) in assay [1]; 104% (inactive) in assay [2]; 106% (inactive) in assay [3]; 89.5% in assay [4] (setting [7]); 106% in assay [4] (setting [8]). Besides, the differential viability (reversal) in assay [4] (H69AR cells + 2 uM doxorubicin) was 16% (inactive). The results for the inhibition in assay [5] and in assay [6] were -6.71% (inactive) and 4.36% (inactive), respectively.

As for `Cc1cc(N2CCN(C3CCCC3)CC2)n2c(nc3ccccc32)c1C#N`, the viability is 78% (inactive) in assay [1]; 96.8% (inactive) in assay [2]; 91.4% (inactive) in assay [3]; 63.3% in assay [4] (setting [7]); 91.4% in assay [4] (setting [8]). In addition, in assay [4] (H69AR cells + 2 uM doxorubicin), the differential viability (reversal) is 28.1% (inactive). Also, the inhibition in assay [5] was -2.19% (inactive); in assay [6], 2.42% (inactive).

Turning to `C=CCOc1ccc(C2/C(=C(\O)c3c(C)[nH]c(C(=O)OC)c3C)C(=O)C(=O)N2CCN(C)C)cc1` (centres undefined), the viability in assay [1] is 95% (inactive); in assay [2], 82.7% (inactive); in assay [3], 90.2% (inactive); in assay [4] (setting [7]), 95.9%; in assay [4] (setting [8]), 90.2%. Besides, in assay [4] (H69AR cells + 2 uM doxorubicin), the differential viability (reversal) is -5.67% (inactive). Also, the inhibition in assay [5] was 0.52% (inactive); in assay [6], 11.5% (inactive).

`O=C(CSc1nnc(-c2ccco2)n1CC1CCCO1)NC1CCCC1` (centres undefined): the viability was 116% (inactive) in assay [1]; 94.6% (inactive) in assay [2]; 94.3% (inactive) in assay [3]; 86.8% in assay [4] (setting [7]); 94.3% in assay [4] (setting [8]). Moreover, in assay [4] (H69AR cells + 2 uM doxorubicin), the differential viability (reversal) is 7.47% (inactive). Besides, the figures for the inhibition in assay [5] and in assay [6] were -2% (inactive) and -5.27% (inactive), respectively.

`COc1ccc(CNc2nc3nc(C)c(Cl)c(C)n3n2)cc1OC`: the viability in assay [1] was 97% (inactive); in assay [2] it was 104% (inactive); in assay [3], 92.6% (inactive); in assay [4] (setting [7]) it was 89.4%; in assay [4] (setting [8]) it was 92.6%. Further, the differential viability (reversal) in assay [4] (H69AR cells + 2 uM doxorubicin) was 3.22% (inactive). The values for the inhibition in assay [5] and in assay [6] were -6.35% (inactive) and -6.73% (inactive), respectively.

As to `CCOC(=O)C1/C(=N\O)CC(C)(O)C(C(=O)OCC)C1c1ccc(N(C)C)cc1` (centres undefined), the viability was 72% (inactive) in assay [1]; 96.9% (inactive) in assay [2]; 87.5% (inactive) in assay [3]; 101% in assay [4] (setting [7]); 87.5% in assay [4] (setting [8]). Besides, the differential viability (reversal) in assay [4] (H69AR cells + 2 uM doxorubicin) was -13.3% (inactive). The inhibition in assay [5] is 1.64% (inactive); in assay [6], 5.48% (inactive).

Consider `CCOC(=O)c1cc(CC)sc1NC(=O)COC`, for which the viability was 104% (inactive) in assay [1]; 89.4% (inactive) in assay [2]; 88.8% (inactive) in assay [3]; 86.2% in assay [4] (setting [7]); 88.8% in assay [4] (setting [8]). The differential viability (reversal) in assay [4] (H69AR cells + 2 uM doxorubicin) is 2.66% (inactive). Moreover, the inhibition was -7.07% (inactive) in assay [5] and 0.18% (inactive) in assay [6].

For `O=C(NC1CCCC1)C(c1cccs1)N(Cc1ccco1)C(=O)Cn1nnc(-c2cccs2)n1` (centres undefined), the viability is 71% (inactive) in assay [1]; 87.3% (inactive) in assay [2]; 92.8% (inactive) in assay [3]; 94.3% in assay [4] (setting [7]); 92.8% in assay [4] (setting [8]). Also, the differential viability (reversal) in assay [4] (H69AR cells + 2 uM doxorubicin) is -1.47% (inactive). Besides, the inhibition in assay [5] was -8.22% (inactive); in assay [6] it was -0.48% (inactive).

Consider `CCOc1nc(-c2ccccc2)ccc1-c1noc(-c2ccc(OC)c(OC)c2)n1`, for which the viability in assay [1] was 68% (inactive); in assay [2], 85.1% (inactive); in assay [3], 67.1% (inactive); in assay [4] (setting [7]), 71.2%; in assay [4] (setting [8]) it was 67.1%. Besides, the differential viability (reversal) in assay [4] (H69AR cells + 2 uM doxorubicin) was -4.04% (inactive). In addition, the inhibition in assay [5] was -1.43% (inactive); in assay [6], -4.43% (inactive).

Turning to `OC(CCCN1CCC(O)(c2ccc(Cl)cc2)CC1)c1ccc(F)cc1` (centres undefined), the viability was 89% (inactive) in assay [1]; 73.1% (inactive) in assay [2]; 66.1% (inactive) in assay [3]; 72.3% in assay [4] (setting [7]); 66.1% in assay [4] (setting [8]). In addition, in assay [4] (H69AR cells + 2 uM doxorubicin), the differential viability (reversal) is -6.19% (inactive). For the same compound, the inhibition in assay [5] was 2.47% (inactive); in assay [6] it was 4.5% (inactive).

Take `COc1ccc(CN2C(=O)[C@@H]3C(c4ccc(F)cc4)=NO[C@@H]3C2=O)cc1`: the viability in assay [1] is 91% (inactive); in assay [2] it was 114% (inactive); in assay [3], 89.1% (inactive); in assay [4] (setting [7]), 85.6%; in assay [4] (setting [8]), 89.1%. Further, the differential viability (reversal) in assay [4] (H69AR cells + 2 uM doxorubicin) was 3.49% (inactive). In addition, the inhibition was -6.62% (inactive) in assay [5] and 1.64% (inactive) in assay [6].

With `NC(N)=Nc1nc(CSCC/C(N)=N/S(N)(=O)=O)cs1`, the viability in assay [1] is 89% (inactive); in assay [2] it was 98.5% (inactive); in assay [3], 95.8% (inactive); in assay [4] (setting [7]), 104%; in assay [4] (setting [8]) it was 95.8%. Also, the differential viability (reversal) in assay [4] (H69AR cells + 2 uM doxorubicin) is -8.47% (inactive). Moreover, the figures for the inhibition in assay [5] and in assay [6] were 3.9% (inactive) and 5.33% (inactive), respectively.

Consider `COc1ccc(-c2nnc(SC(C)C(=O)Nc3nccs3)n2-c2ccccc2)cc1OC` (centres undefined), for which the viability in assay [1] was 105% (inactive); in assay [2], 83.5% (inactive); in assay [3], 86.8% (inactive); in assay [4] (setting [7]), 87.4%; in assay [4] (setting [8]), 86.8%. For the same compound, the differential viability (reversal) in assay [4] (H69AR cells + 2 uM doxorubicin) is -0.545% (inactive). Also, the values for the inhibition in assay [5] and in assay [6] were -0.96% (inactive) and 3.87% (inactive), respectively.

Regarding `COc1ccc(OC)c(-c2cc(C(=O)NCc3cccs3)no2)c1`, the viability was 101% (inactive) in assay [1]; 76.2% (inactive) in assay [2]; 94.4% (inactive) in assay [3]; 87.1% in assay [4] (setting [7]); 94.4% in assay [4] (setting [8]). For the same compound, the differential viability (reversal) in assay [4] (H69AR cells + 2 uM doxorubicin) is 7.29% (inactive). Besides, the inhibition in assay [5] was -2.6% (inactive); in assay [6] it was -5.74% (inactive).

`Nn1c(SCC(=O)Nc2ccccc2)nnc1-c1cccnc1`: the viability in assay [1] was 78% (inactive); in assay [2], 96.9% (inactive); in assay [3], 88.1% (inactive); in assay [4] (setting [7]), 85.8%; in assay [4] (setting [8]), 88.1%. For the same compound, in assay [4] (H69AR cells + 2 uM doxorubicin), the differential viability (reversal) is 2.29% (inactive). Moreover, the figures for the inhibition in assay [5] and in assay [6] were -8% (inactive) and 3.64% (inactive), respectively.

Regarding `CC1=Nn2c(nnc2-c2ccccc2)SC1`, the viability in assay [1] is 96% (inactive); in assay [2], 105% (inactive); in assay [3], 95.2% (inactive); in assay [4] (setting [7]), 77.7%; in assay [4] (setting [8]), 95.2%. Besides, the differential viability (reversal) in assay [4] (H69AR cells + 2 uM doxorubicin) was 17.6% (inactive). For the same compound, the results for the inhibition in assay [5] and in assay [6] were -0.93% (inactive) and 0% (inactive), respectively.

Consider `COc1ccccc1-c1nc2n(n1)C(c1ccc(Cl)cc1)C(C(N)=O)=C(C)N2` (centres undefined), for which the viability in assay [1] is 126% (inactive); in assay [2] it was 89.8% (inactive); in assay [3] it was 83.5% (inactive); in assay [4] (setting [7]) it was 87.9%; in assay [4] (setting [8]), 83.5%. Besides, the differential viability (reversal) in assay [4] (H69AR cells + 2 uM doxorubicin) was -4.36% (inactive). For the same compound, the inhibition in assay [5] is -0.91% (inactive); in assay [6] it was -3.61% (inactive).

Regarding `O=C(NCCCN1CCOCC1)c1cc(-c2ccc(Cl)cc2)on1`, the viability in assay [1] was 88% (inactive); in assay [2] it was 103% (inactive); in assay [3] it was 94.1% (inactive); in assay [4] (setting [7]) it was 78.2%; in assay [4] (setting [8]), 94.1%. In assay [4] (H69AR cells + 2 uM doxorubicin), the differential viability (reversal) was 15.9% (inactive). For the same compound, the inhibition was -6.8% (inactive) in assay [5] and 0.55% (inactive) in assay [6].
